# Calls of active or inactive are those of the source. The calls are words filed in the database; no cut-off is given here.
# Key:
# [1] = Antioxidant activity assessed as AAPH scavenging activity by measuring residual fluorescence at 50 uM measured at 1 min interval for 30 mins by ORAC fluorescein assay relative to control; assay type: functional
# In short: (§1)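 ORAC-FL assay with fluorescein as the probe and AAPH as the peroxyl radical generator. The loss of fluorescence over time was followed, and the result is given as % fluorescence restored at 10 and 50 µM. Each value is the mean of two independent experiments.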
# [2] = system: NHDF; test: Cytotoxicity against HDF cells; assay type: cell-based, Homo sapiens
# [3] = system: Proteus vulgaris; test: Antibacterial activity against Proteus vulgaris; assay type: functional
# [4] = system: Trichophyton interdigitale; test: Antifungal activity against Trichophyton mentagrophytes var. interdigitale; assay type: functional
# [5] = system: Rattus norvegicus; test: Analgesic activity in rat assessed as prolongation of latency period at 15 mg/kg, ip measured after 1 hr by hot-plate test relative to control; assay type: functional
# In short: (§2)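 Hot-plate test in rats. Compounds were given by intraperitoneal injection. Latency was read at 1 h and, for some compounds, also at 2 h after dosing. Results are expressed as % prolongation of the latent period versus vehicle-treated control. Significance was given as p-values.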
# [6] = system: Streptococcus pyogenes; test: Antibacterial activity against Streptococcus pyogenes; assay type: functional
# [7] = system: Trichophyton tonsurans; test: Antifungal activity against Trichophyton tonsurans; assay type: functional
# [8] = Antioxidant activity assessed as trolox equivalent of ABTS radical scavenging activity measured after 1 hr by UV-vis spectrophotometric method; assay type: functional
# In short: (§3)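 ABTS cation-radical decolorization was read spectrophotometrically as the fall in absorbance after 1 h. Trolox was the reference. TEAC was taken as the ratio of concentration-response slopes, test/Trolox, and IC50 was also derived. Data are mean ± SEM, n = 3.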
# [9] = system: Shigella flexneri; test: Antibacterial activity against Shigella flexneri; assay type: functional
# [10] = system: Rattus norvegicus; test: Antiinflammatory activity in rat model of carrageenan-induced paw edema assessed as inhibition of hind paw swelling at 15 mg/kg, ip measured after 3 hrs relative to control; assay type: functional
# [11] = system: Neisseria gonorrhoeae; test: Antibacterial activity against Neisseria gonorrhoeae; assay type: functional
# [12] = system: Nannizzia gypsea; test: Antifungal activity against Trichophyton gypseum; assay type: functional
# [13] = system: Klebsiella pneumoniae; test: Antibacterial activity against Klebsiella pneumoniae; assay type: functional
# [14] = system: HeLa; test: Cytotoxicity against human HeLa cells; assay type: functional, cell-based; conditions: for IC50: Homo sapiens, HeLa, read-out: IC50
# [15] = Antioxidant activity assessed as AAPH scavenging activity by measuring residual fluorescence at 10 uM measured at 1 min interval for 30 mins by ORAC fluorescein assay relative to control; assay type: functional; in short: as §1
# [16] = system: Trichophyton rubrum; test: Antifungal activity against Trichophyton rubrum; assay type: functional
# [17] = system: Staphylococcus aureus; test: Antibacterial activity against methicillin resistant Staphylococcus aureus; assay type: functional
# [18] = system: Erythrocyte; test: Antioxidant activity in human erythrocytes assessed as protection against AAPH-induced hemolysis at 400 uM preincubated for 20 mins followed by AAPH addition and measured after 2 hrs by spectrophotometric method relative to control; assay type: functional; conditions: time 140 min, 2.333 h
# In short: (§4)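 Erythrocyte hemolysis assay with AAPH as the free-radical initiator, testing 50 and 400 µM. Results are expressed as relative protection of membranes against oxidative damage, each the mean of two independent experiments.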
# [19] = system: Staphylococcus aureus; test: Antibacterial activity against Staphylococcus aureus; assay type: functional
# [20] = system: Pseudomonas aeruginosa; test: Antibacterial activity against Pseudomonas aeruginosa; assay type: functional
# [21] = Selectivity index, ratio of IC50 for HDF cells to IC50 for human HeLa cells; assay type: toxicity; conditions: HDF cells versus HeLa cells, read-out: Ratio IC50
# [22] = system: Serratia marcescens; test: Antibacterial activity against Serratia marcescens; assay type: functional
# [23] = system: Microsporum canis; test: Antifungal activity against Microsporum canis; assay type: functional
# [24] = system: Mycobacterium tuberculosis; test: Antitubercular activity against Mycobacterium tuberculosis H37Rv; assay type: functional
# In short: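 Mycobacterium tuberculosis strain H37Rv; minimum inhibitory concentration (MIC) taken as the lowest level needed to inhibit bacterial growth; isoniazid and pyrazinamide served as reference drugs.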
# [25] = system: Rattus norvegicus; test: Antiinflammatory activity in rat model of carrageenan-induced paw edema assessed as inhibition of hind paw swelling at 15 mg/kg, ip measured after 5 hrs; assay type: functional, organism-based
# [26] = system: Trichophyton violaceum; test: Antifungal activity against Trichophyton violaceum; assay type: functional
# [27] = system: Erythrocyte; test: Antioxidant activity in human erythrocytes assessed as protection against AAPH-induced hemolysis at 50 uM preincubated for 20 mins followed by AAPH addition and measured after 2 hrs by spectrophotometric method relative to control; assay type: functional; conditions: time 140 min, 2.333 h; in short: as §4
# [28] = system: Escherichia coli; test: Antibacterial activity against Escherichia coli; assay type: functional
# [29] = system: Citrobacter braakii; test: Antibacterial activity against Citrobacter braakii; assay type: functional
# [30] = system: Rattus norvegicus; test: Antiinflammatory activity in rat model of carrageenan-induced paw edema assessed as inhibition of hind paw swelling at 15 mg/kg, ip measured after 1 hr relative to control; assay type: functional
# [31] = system: Epidermophyton floccosum; test: Antifungal activity against Epidermophyton floccosum; assay type: functional
# [32] = system: Candida albicans; test: Antifungal activity against Candida albicans; assay type: functional
# [33] = Antioxidant activity assessed as ABTS radical scavenging activity measured after 1 hr by UV-vis spectrophotometric method; assay type: functional; in short: as §3
# [34] = Acute toxicity in mouse at 300 mg/kg, ip administered as single dose; assay type: organism-based; conditions: in vivo
# In short: (§5)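 Mice, single intraperitoneal dose, following OECD Guideline for testing of chemicals; three mice per dose level; doses tested 10–300 mg/kg. Read-out is the number of survivors out of 3, used to estimate the expected LD50 range.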
# [35] = Acute toxicity in ip dosed mouse administered as single dose; assay type: organism-based; conditions: in vivo; in short: as §5
# [36] = system: Rattus norvegicus; test: Analgesic activity in rat assessed as prolongation of latency period at 15 mg/kg, ip measured after 2 hrs by hot-plate test relative to control; assay type: functional; in short: as §2
# [37] = Drug metabolism assessed as nitric oxide release in absence of rat plasma by Griess reagent based assay; assay type: cell-free
# [38] = Acute toxicity in mouse at 75 mg/kg, ip administered as single dose; assay type: organism-based; conditions: in vivo; in short: as §5
# [39] = Drug metabolism assessed as nitric oxide release in presence of rat plasma by Griess reagent based assay; assay type: cell-free
# [40] = Acute toxicity in mouse at 150 mg/kg, ip administered as single dose; assay type: organism-based; conditions: in vivo; in short: as §5
# [41] = Acute toxicity in mouse at 10 mg/kg, ip administered as single dose; assay type: organism-based; conditions: in vivo; in short: as §5
# [42] = Homo sapiens, NHDF, read-out: IC50
SMILES,MIC [3],MIC [4],MIC [6],MIC [7],Activity [8],MIC [9],MIC [11],MIC [12],MIC [13],MIC [16],fold change (FC) [18],MIC [19],MIC [20],MIC [22],MIC [23],Activity [25],fold change (FC) [27],MIC [28],MIC [29],MIC [31],other results
O=Nc1c(C(F)(F)F)n[nH]c1-c1ccccc1,31.2 µg/mL,> 200 µg/mL,7.8 µg/mL,> 200 µg/mL,inactive,31.2 µg/mL,62.5 µg/mL,> 200 µg/mL,62.5 µg/mL,> 200 µg/mL,1.05,31.2 µg/mL,125 µg/mL,62.5 µg/mL,> 200 µg/mL,Active,0.99,62.5 µg/mL,62.5 µg/mL,> 200 µg/mL,"Activity [1]: -119%; IC50 [2, 42]: 1.42 µM; Activity [5]: 51.7%; inhibition in vivo at 15 mg/kg [10]: 32%; Activity [14]: Dose-dependent effect; IC50 [14]: 1.86 µM; Activity [15]: -80.4%; MIC [17]: 62.5 µg/mL; selectivity ratio [21]: 0.76; MIC [24]: 0.36 µg/mL; MIC [26]: > 200 µg/mL; inhibition [30]: inactive; MIC [32]: 100 µg/mL"
CS(=O)(=O)c1ccc(N2N=C(c3ccccc3)/C(=N\O)C2(O)C(F)(F)F)cc1 (stereo unspecified),–,–,–,–,0.16 equiv,–,–,–,–,–,1.14,–,–,–,–,Active,1.03,–,–,–,IC50 [33]: 169 µM; Activity [1]: 49.1%; Activity [5]: 53.7%; Activity [34]: Non-Toxic; inhibition [10]: inactive; LD50 [35]: > 300 mg/kg; Activity [15]: 30.6%; Activity [36]: 44.3%; inhibition [30]: inactive
O=Nc1c(C(F)(F)F)n[nH]c1-c1cccs1,31.2 µg/mL,50 µg/mL,7.8 µg/mL,50 µg/mL,0.02 equiv,500 µg/mL,62.5 µg/mL,50 µg/mL,500 µg/mL,12.5 µg/mL,1.12,15.6 µg/mL,> 500 µg/mL,250 µg/mL,25 µg/mL,Active,1.18,250 µg/mL,250 µg/mL,50 µg/mL,Activity [1]: -98.7%; Drug metabolism [37]: Metabolite not detected; Activity [15]: -56.2%; MIC [17]: 62.5 µg/mL; MIC [24]: 3.1 µg/mL; Activity [38]: Toxic; MIC [32]: 50 µg/mL
O=[N+]([O-])O[C@H]1CO[C@H]2[C@@H]1OC[C@H]2O[N+](=O)[O-],–,–,–,–,–,–,–,–,–,–,–,–,–,–,–,–,–,–,–,–,Drug metabolism [37]: Metabolite detected
Cn1nc(C(F)(F)F)c(N=O)c1-c1cccs1,> 500 µg/mL,25 µg/mL,> 500 µg/mL,50 µg/mL,–,> 500 µg/mL,500 µg/mL,50 µg/mL,> 500 µg/mL,12.5 µg/mL,–,> 500 µg/mL,> 500 µg/mL,> 500 µg/mL,25 µg/mL,Active,–,500 µg/mL,> 500 µg/mL,50 µg/mL,Activity [5]: 29.8%; Drug metabolism [39]: Metabolite detected; Drug metabolism [37]: Metabolite not detected; Activity [36]: 43.8%; MIC [24]: 12.5 µg/mL; MIC [32]: 25 µg/mL
Cn1nc(C(F)(F)F)c(N=O)c1-c1ccccc1,> 500 µg/mL,12.5 µg/mL,> 500 µg/mL,3.12 µg/mL,0.01 equiv,> 500 µg/mL,62.5 µg/mL,25 µg/mL,> 500 µg/mL,12.5 µg/mL,1.02,> 500 µg/mL,> 500 µg/mL,> 500 µg/mL,100 µg/mL,Active,1,> 500 µg/mL,> 500 µg/mL,0.38 µg/mL,"Activity [1]: 16.1%; IC50 [2, 42]: 49.5 µM; Activity [5]: 80.2%; Activity [40]: Non-Toxic; Drug metabolism [39]: Metabolite detected; inhibition [10]: inactive; Drug metabolism [37]: Metabolite not detected; Activity [14]: Dose-dependent effect; IC50 [14]: 63.9 µM; Activity [15]: 3%; selectivity ratio [21]: 0.77; MIC [26]: 6.25 µg/mL; inhibition [30]: inactive; MIC [32]: inactive"
Cc1ccc(-c2[nH]nc(C(F)(F)F)c2N=O)cc1,–,–,–,–,0.02 equiv,–,–,–,–,–,1.03,–,–,–,–,Active,1.03,–,–,–,Activity [1]: -99.8%; Activity [5]: inactive; Activity [40]: Non-Toxic; Activity [15]: -60%; Activity [36]: inactive
Cc1[nH]nc(C(F)(F)F)c1N=O,31.2 µg/mL,50 µg/mL,7.8 µg/mL,50 µg/mL,inactive,250 µg/mL,15.6 µg/mL,50 µg/mL,500 µg/mL,25 µg/mL,–,31.2 µg/mL,500 µg/mL,250 µg/mL,25 µg/mL,Active,–,250 µg/mL,250 µg/mL,50 µg/mL,IC50 ([2]; nhdf): Not Active; Activity [40]: Toxic; Activity [14]: Dose-dependent effect; IC50 [14]: 61.6 µM; MIC [17]: 62.5 µg/mL; selectivity ratio [21]: > 1.62; MIC [24]: 1.62 µg/mL; MIC [32]: 50 µg/mL
O=Nc1c(C(F)(F)F)n[nH]c1-c1ccco1,62.5 µg/mL,50 µg/mL,7.8 µg/mL,50 µg/mL,0.02 equiv,125 µg/mL,15.6 µg/mL,25 µg/mL,125 µg/mL,12.5 µg/mL,–,31.2 µg/mL,> 500 µg/mL,125 µg/mL,12.5 µg/mL,Active,–,62.5 µg/mL,125 µg/mL,50 µg/mL,Activity [34]: Toxic; MIC [17]: 15.6 µg/mL; MIC [24]: 6.2 µg/mL; MIC [32]: 25 µg/mL
Nc1c(C(F)(F)F)n[nH]c1-c1ccccc1,–,–,–,–,–,–,–,–,–,–,0.02,–,–,–,–,–,1.1,–,–,–,IC50 [33]: 14.1 µM; Activity [5]: 56.7%; Activity [40]: Non-Toxic; Activity [36]: 66.7%
Cl.Nc1c(C(F)(F)F)n[nH]c1-c1cccs1,> 250 µg/mL,> 200 µg/mL,> 250 µg/mL,> 200 µg/mL,–,> 250 µg/mL,62.5 µg/mL,> 200 µg/mL,> 250 µg/mL,200 µg/mL,–,> 250 µg/mL,> 250 µg/mL,> 250 µg/mL,200 µg/mL,–,–,> 250 µg/mL,> 250 µg/mL,200 µg/mL,IC50 [33]: 13.3 µM; Activity [40]: Toxic; Activity [41]: Non-Toxic; MIC [26]: > 200 µg/mL; Activity [38]: Toxic; MIC [32]: > 200 µg/mL
Nc1c(C(F)(F)F)n[nH]c1-c1cccs1,–,–,–,–,–,–,–,–,–,–,0.01,–,–,–,–,–,1.11,–,–,–,IC50 [33]: 17.6 µM; Activity [41]: Non-Toxic; Activity [38]: Toxic
